Bioassay records from PubChem BioAssay.
CHRM5 PAM – potentiates acetylcholine response at human M5 receptor. activation, % at 3 µM. 360,000 compounds, 0.3% hits. P08912. CHO-K1 hM5, Fluo-8 calcium, ACh EC20 PAM; 0% = ACh EC20, 100% = ACh EC100;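 active = activation above the run cutoff, the mean activation of all test compounds plus 3 SD, cut at about 18% in these data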
Target sequence (P08912 whole entry, looked up): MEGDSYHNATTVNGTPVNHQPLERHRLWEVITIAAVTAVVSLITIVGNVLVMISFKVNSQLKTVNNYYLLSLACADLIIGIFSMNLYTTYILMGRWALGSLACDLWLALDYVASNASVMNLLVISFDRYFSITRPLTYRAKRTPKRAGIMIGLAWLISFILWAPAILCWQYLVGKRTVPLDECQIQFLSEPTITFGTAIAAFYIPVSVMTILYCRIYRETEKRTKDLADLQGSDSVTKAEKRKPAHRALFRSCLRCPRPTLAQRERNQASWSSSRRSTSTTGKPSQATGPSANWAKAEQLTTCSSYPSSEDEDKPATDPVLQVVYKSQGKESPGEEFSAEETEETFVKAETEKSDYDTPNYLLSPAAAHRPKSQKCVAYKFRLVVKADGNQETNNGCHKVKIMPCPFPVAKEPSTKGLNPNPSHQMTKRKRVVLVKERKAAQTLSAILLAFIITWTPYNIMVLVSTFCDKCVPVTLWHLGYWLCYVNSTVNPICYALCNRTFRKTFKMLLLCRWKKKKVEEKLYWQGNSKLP
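Replicates: One well per compound, no replicates | System: Human M5 receptor in CHO-K1 cells | Benchmarks: Low control EC20 acetylcholine (0%), high control EC100 acetylcholine (100%) | Probe or stimulus: Acetylcholine, EC20 level | Times: Fluo-8 loading 80 min at 37 °C plus 30 min room temperature | Signal: Intracellular calcium via Fluo-8 fluorescence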
CHRM4 agonist – agonists of human muscarinic M4 receptor (CHRM4) | CHO-K1 hM4/Gqi5, Fluo-8 calcium fluorescence; vehicle 0%, full acetylcholine response 100% | AID 624127 | 360,000 compounds, 0.14% hits | activation, % at 3 µM | P08173;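 active = activation above the run mean over all test wells plus 3 SD, cut at about 32% in these data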;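 also: peak over basal fluorescence ratio per well then scaled between controls; 0% = DMSO wells and 100% = acetylcholine at EC100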
M5 ag – CHRM5 agonism in calcium assay; CHO-K1 hM5 cells, Fluo-8 calcium fluorescence; 0% DMSO wells, 100% maximal acetylcholine response; activation, % at 3 µM; P08912; 360,000 compounds, 0.19% hits;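 active = activation above the run's mean over test compounds plus 3 SD, cut at about 23% in these data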;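 also: signal is peak over basal fluorescence ratio across the kinetic read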
CHRM4 PAM – CHRM4 positive allosteric modulation. activation, % at 3 µM. P08173. CHO-K1 hM4/Gqi5, Fluo-8 calcium fluorescence, ACh EC20; 0% = ACh EC20, 100% = maximal ACh. AID 624126. 360,000 compounds, 0.4% hits;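 active = activation above its plate's cutoff, the mean activation of sample wells plus 3 SD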
M4 antag – CHRM4 antagonism in calcium assay; P08173; CHO-hM4 cells, ACh EC80, Fluo-8 calcium fluorescence; inhibition, % at 3 µM; 360,000 compounds, 0.73% hits; AID 624125;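 active = inhibition above its plate's cutoff, the mean inhibition of sample wells plus 3 SD, cut at about 27% in these data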;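 also: 0% = acetylcholine EC80 with DMSO and 100% = DMSO without agonist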
M5 antag – CHRM5 antagonism in calcium assay | inhibition, % at 3 µM | AID 624040 | P08912 | 360,000 compounds, 0.59% hits | CHO-hM5 cells, Fluo-8 calcium fluorescence, ACh EC80;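 active = inhibition above a per-plate cutoff, the mean of that plate's test compounds plus 3 SD, cut at about 27% in these data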;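 also: 0% = acetylcholine EC80 with DMSO and 100% = DMSO without agonist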
* marks the source's active call; other numbers are inactive results; ! = a repeat was not active. An excerpt weighted towards active compounds, which were near 1.8% of everything screened.

SMILES	CHRM5 PAM	CHRM4 agonist	M5 ag	CHRM4 PAM	M4 antag	M5 antag
CC1(C)CCCN1CCC(C(N)=O)(c1ccccc1)c1ccccc1	-36	0	-11	-10	98*	99*
CCOC(=O)[C@]12Cc3cc(C)ccc3[C@H]1N(C1CCCCC1)C(=O)c1ccccc12	9	3	27*	-3	20	6
CCN1/C(=C/C=C/C2=[N+](CC)c3ccccc3C2(C)C)C(C)(C)c2ccccc21	-24	365*	501*	-14	95*	97*
N#CC(C#N)=C(N)c1cccnc1	2	2	0	-1	1	2
C[C@]12CCC3C(CC[C@@H]4C[C@@H](O)CC[C@]34C)C1CC[C@@H]2O (stereo partly drawn)	-8	8	20	-2	-8	5
COc1ccc(C(=O)OC2CC3CCC(C2)[N+]3(C)[O-])cc1OC (stereo not drawn)	1	0	-3	4	-16	3
COc1cc(/C=C/c2nc3ccccc3c(=O)n2-c2ccc(O)cc2)ccc1O	-12	22	3	-12	29*	25
CCCCCC[N+](=O)[O-]	0	0	1	-6	-4	-3
Nc1ccc2ccc3cccc[n+]3c2c1	-3	22	27*	-9	19	-3
CN(C(=O)CNC(=O)OCc1ccccc1)c1ccc(Br)cc1C(=O)c1ccccc1Cl	-2	1	-4	-4	-2	-1
CCOC(=O)c1c(C=O)c2ccccc2n1Cc1ccccc1	0	0	-5	-2	-6	1
COc1ccccc1OCC#CCN1CCCC(C)C1 (stereo not drawn)	0	1	-14	-1	0	3
NC(Cc1ccccc1)Cc1ccccc1	4	2	-2	5	-2	12
Cn1nnc(CC[N+](C)(C)C)n1	-28	3	76*	-2	1	65*
CCN1CCC(NCC2CCCCC2)CC1	4	2	-7	-2	-16	1
CCCN1CCC[C@H](c2cccc(O)c2)C1	4	1	0	0	-12	-5
Cc1cc(C)nc(N2Cc3ccccc3C2=N)n1	4	0	-9	-4	1	4
CCOC(=O)[C@]12Cc3cc(OC)ccc3[C@H]1N(C1CCCCC1)C(=O)c1ccccc12	9	-2	20	-2	20	3
Clc1ccc(OCC#CCN2CCCC2)cc1	-17	2	-10	-22	2	31*
CCCCCCCCCCCCCCCC[N+](C)(C)C	-18	1	-2	-16	30*	38*
O=C(Cc1ccccc1)N1CCN(Cc2ccc(Cl)cc2)CC1	22*	2	1	8	-8	-27
NC(Cc1ccccc1)c1nn[nH]n1 (stereo not drawn)	-11	0	-2	0	-2	30*
C/C(=N/OC(=O)N(C)C)c1ncc(C(F)(F)F)cc1N1CCOCC1	-4	0	-4	-3	-7	10
CCC(=O)c1ccc(OCC(=O)N2CCN(CC(=O)Nc3ccccc3C(F)(F)F)CC2)cc1	6	9	11	8	-13	6
CN1[C@@H]2CC[C@H]1CC(OC1c3ccccc3CCc3ccccc31)C2 (stereo partly drawn)	-19	6	-1	-19	100*	99*
SMILES	CHRM5 PAM	CHRM4 agonist	M5 ag	CHRM4 PAM	M4 antag	M5 antag
O=C(COc1ccc2ccc(=O)oc2c1)N1CCC(C(=O)O)(c2ccccc2)CC1	3	0	3	-2	6	6
CC(C)(C)N1Cc2ccccc2C1=N	31*	1	-13	-2	-5	-4
CCOC(=O)[C@]12Cc3cc(Cl)ccc3[C@H]1N(C1CCCCC1)C(=O)c1ccccc12	12	-2	24*	1	30*	2
CN(Cc1cccc(-c2ccncc2)c1)C(=O)Oc1ccccc1Cc1ccccc1	-22	17	2	-15	37*	43*
C[C@]12CC[C@H](OS(=O)(=O)O)CC1=CC[C@@H]1[C@@H]2CC[C@]2(C)C(=O)CC[C@@H]12	-3	0	0	-1	71*!	3
Cc1cc(N(CCCl)CCCl)ccc1/C=N/N=C(\N)c1cnccn1	-7	4	-5	-9	-10	8
